# In the library only some 3.5% were active in any assay of this set; here they are far more common.
# HIV Env fusion: blocks HIV Env-driven cell-cell fusion | inhibition, % at 12.3 µM | AID 651610 | 1.1% of 360,000 active | HeLa-JRFL Env/CEM21 cell fusion, luciferase;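 active means mean replicate inhibition score of at least 50 and every replicate individually at or above 50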;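 further: 0% = plate neutral controls and 100% = maraviroc near 300 nM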
# rRNA inh HTS: selective bacterial rRNA inhibition in E. coli. E. coli WT GFP vs humanized-ribosome RFP mutants, fluorescence, 24 h; hits give low values; DMSO median 0, no signal -100. GFP signal change (wild-type ribosome), % (test concentration not listed). 1.6% of 350,000 active. AID 720706;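 active means significant combined selectivity score with lowered wild-type GFP, culture density cut under 30%, mutant RFP and density less affected; inactive means any of these conditions unmet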
# ERAP1 inh: blocks human ERAP1 aminopeptidase activity. inhibition, % at 10.7 µM. recombinant ERAP1, Leu-AMC fluorescence, 60 min. 0.15% of 340,000 active. Q9NZ08;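 active means mean replicate inhibition of at least 30%, or all replicates individually reaching that 30% level; inactive means mean below 30% and not every replicate reaching it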;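 further: 0% = neutral control wells and 100% = L-leucinethiol positive control wells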
# PGC1a acetyl inh: modulators of PGC1a acetylation. U2OS PGC1a acetylation, AlphaScreen anti-acetyl-lysine; with virally co-expressed GCN5 acetyltransferase. inhibition, % at 15.6 µM. 0.17% of 350,000 active. AID 651687;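 active means every replicate shows inhibition of at least 40%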;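 further: 0% = neutral control wells and 100% = positive control wells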
# FGF22 binding: shifts melting point of recombinant human FGF22. Q9HCT0. 1.5% of 340,000 active. activity (Tm shift, normalised), % at 9.99 µM. recombinant FGF22 thermal shift, SYPRO orange fluorescence; percent of sucrose octasulfate shift, DMSO zero. AID 651658;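 active means mean Tm shift, scaled 0 neutral to 100 positive control, at about 1.3% or above, every replicate too, limit read from the data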
# Cneo AK release: causes C. neoformans cell lysis; adenylate kinase release luminescence, 4 h; normalised: neutral wells 0, clomiphene wells 100; lysis activity, % at 15 µM; 0.2% of 360,000 active;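 active means mean lysis activity across replicates of at least 80%, whatever share of replicates individually reach that level; inactive means mean lysis activity below 80%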
#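 Material: C. neoformans cells | Amount: Yeast cell density of 5 × 10^6 cells/mL | Medium: Fresh YPD growth medium | Dosing: Single dose | Times: Static 4 h at 37 °C with compound, 1 h detection | Detection: AK luminescence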
# Numbers without * were called inactive; nt = no result shown; [ ] = dose if it differs, or a comment.
SMILES,HIV Env fusion,rRNA inh HTS,ERAP1 inh,PGC1a acetyl inh,FGF22 binding,Cneo AK release
O=C1NCCN1CCNc1nc(NCc2ccccc2)nc2ccsc12,2.9,1.7,-4.8,nt,-0.2,-2.0
O=C(Nc1nc(-c2ccccc2)cs1)c1ccccc1NS(=O)(=O)c1ccc(F)cc1,64.3*,nt,nt,nt,nt,nt
Nc1ccn(C2OC(COC(=O)C34CC5CC(CC(C5)C3)C4)C(O)C2O)c(=O)n1 (stereo unspecified),68.0*,-13.7,-4.1,13.1,-0.2,nt
CN1CCC(=NNC(=O)C(=O)Nc2ccccc2F)CC1,-2.1,16.9,4.1,2.0,42.9*,0.3
Cc1c(C(=O)Nc2cccc(N(C)S(C)(=O)=O)c2)cccc1[N+](=O)[O-],12.6,-9.8,4.5,nt,-0.2,nt
O=C(CSc1nnc(-c2ccc(Cl)cc2)n1CC1CCCO1)NC1CCS(=O)(=O)C1 (stereo unspecified),0.4,10.6,-1.7,-9.6,0.1,nt
O=C1CCCN1c1nccs1,4.8,11.9,-0.1,-0.8,43.6*,nt
Nc1nc(NCc2ccco2)nc(N2CCCC2)c1[N+](=O)[O-],14.6,1.9,0.1,nt,-0.2,nt
CN=c1scc(-c2ccc([N+](=O)[O-])cc2)n1/N=C/c1ccco1,-45.3,-18.1,-4.9,4.1,0.4,-2.1
Nc1ncnc2c1ncn2[C@@H]1O[C@H](CO)[C@@H](O)[C@H]1O,31.7,nt,0.4,-15.2,0.0,0.2
CC(C)c1cc(C(=O)Nc2cccc(Cl)c2)no1,-440.3,nt,nt,-16.5,nt,-2.4
O=C(Nc1ccc(Cl)cc1)N[C@@H]1CC[C@@H](CCNS(=O)(=O)c2ccccc2F)O[C@@H]1CO,9.8[16.7 µM],-9.7,2.7,-6.9,-0.1,5.6
CSc1ccc(CN2CCC2(C)C(=O)Nc2cccc(NS(C)(=O)=O)c2)cc1 (stereo unspecified),75.7*,-4.4,1.8,nt,0.0,-0.8
S=C(NCCc1ccccc1)N1CCc2ccccc2C1,1.3,-21.9*,-2.1,nt,nt,nt
Cc1[nH][nH]c(=O)c1C(c1c(C)[nH][nH]c1=O)c1cn(Cc2ccc(F)cc2)c2ccccc12,nt,nt,nt,nt,nt,-1.6
Nc1nc(-c2nc3ccccc3[nH]2)cs1,-76.1,nt,nt,-4.2,nt,0.9
COc1ccc(-c2[nH]ncc2[C@@H]2C[C@H]3CN(Cc4ccccc4C)C(=O)[C@]34CCCN24)cc1,5.7,-22.5,-0.1,nt,43.5*,nt
CN(C)c1ccc(C2C3CCCc4ccccc4C3=NN2C)cc1 (stereo unspecified),-40.4,-27.4*,5.9,5.6,0.2,nt
O=S(=O)(Nc1ccc(Cl)cc1)c1cccc2cccnc12,15.7,-23.0,0.0,-0.8,-0.3,-1.7
C/C(CCc1ccccc1)=N\NC(=O)COc1ccccc1C,1.6,1.2,-2.6,nt,43.1*,nt
O=C(c1ccc(Cl)c(S(=O)(=O)N2CCCCCC2)c1)N1CCN(c2ccccc2O)CC1,14.0,-44.2*,-1.2,-7.0,-0.1,nt
CCOC(=O)[C@@H]1[C@H]2COc3ccccc3[C@@H]2N2C(=O)N(c3ccc(F)cc3)C(=O)[C@@]12C,nt,1.9,6.7,11.7,44.9*,2.0
O=C1Nc2ccccc2N=C(c2ccc3c(c2)OCO3)C1N(C(=O)c1ccnc2ccccc12)c1ccccc1 (stereo unspecified),-130.6,-11.0,nt,-5.3,0.0,2.9
CN(C)CC(=O)Nc1ccc2c(c1)[C@H]1C[C@@H](CC(=O)NCCc3ccccc3)O[C@H](CO)[C@H]1O2,59.8*[16.7 µM],3.5,0.9,6.1,-0.1,-1.1
CC(C)(C)n1nc(Cc2cccc3ccccc23)c2c(N)ncnc21,82.1*,-24.1,4.3,nt,-0.2,-1.9
SMILES,HIV Env fusion,rRNA inh HTS,ERAP1 inh,PGC1a acetyl inh,FGF22 binding,Cneo AK release
CN(C(=O)Nc1ccccc1)C1CCCCC1,-10.0,2.7,-0.3,nt,0.0,1.8
O=C(CSc1n[nH]c(-c2cccs2)n1)NC1CCS(=O)(=O)C1 (stereo unspecified),20.4,8.1,34.7*,nt,-0.1,6.0
CCOc1ccccc1OCCCC(=O)Nc1ccc(S(=O)(=O)Nc2cc(C)nc(C)n2)cc1,-0.1,-2.6,30.2*,-3.7,-0.2,-0.4
CN(C)c1ncc(S(=O)(=O)c2ccccc2)c(-c2ccccc2Cl)n1,-10.4,nt,nt,-12.3,nt,-2.3
Clc1ccc2nc3c4ccccc4cnn3c2c1,-189.1,10.3,-1.7,nt,42.9*,nt
CCSc1nnc(Nc2ccccc2)s1,nt,nt,nt,-2.9,nt,3.0
